Measured values taken from ChEMBL document CHEMBL3745659, “Synthesis and Characterization of 4,11-Diaminoanthra[2,3-b]furan-5,10-diones: Tumor Cell Apoptosis through tNOX-Modulated NAD(+)/NADH Ratio and SIRT1” (J Med Chem, 2015).
Active and inactive are the calls of the source. The calls are words filed in the database; no cut-off is given here.

How the values were obtained:
[1] = system: Calf thymus DNA; experiment: Binding affinity to calf thymus double stranded DNA by spectrophotometric titration method; type: nucleic-acid assay; details: Bos taurus
Procedure, shortened: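 Absorption spectra of compound recorded while double-stranded DNA concentration was increased (spectrophotometric titration); extinction at absorption maxima 540 and 585 nm and band shift followed.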

[2] = molecular target: T1, DNA topoisomerase 1 (Homo sapiens) (UniProt P11387); experiment: Inhibition of Top1 (unknown origin)-mediated relaxation of pBR322 DNA at 2.5 uM incubated for 30 mins by ethidium bromide staining-based gel electrophoresis assay
T1 sequence (whole entry): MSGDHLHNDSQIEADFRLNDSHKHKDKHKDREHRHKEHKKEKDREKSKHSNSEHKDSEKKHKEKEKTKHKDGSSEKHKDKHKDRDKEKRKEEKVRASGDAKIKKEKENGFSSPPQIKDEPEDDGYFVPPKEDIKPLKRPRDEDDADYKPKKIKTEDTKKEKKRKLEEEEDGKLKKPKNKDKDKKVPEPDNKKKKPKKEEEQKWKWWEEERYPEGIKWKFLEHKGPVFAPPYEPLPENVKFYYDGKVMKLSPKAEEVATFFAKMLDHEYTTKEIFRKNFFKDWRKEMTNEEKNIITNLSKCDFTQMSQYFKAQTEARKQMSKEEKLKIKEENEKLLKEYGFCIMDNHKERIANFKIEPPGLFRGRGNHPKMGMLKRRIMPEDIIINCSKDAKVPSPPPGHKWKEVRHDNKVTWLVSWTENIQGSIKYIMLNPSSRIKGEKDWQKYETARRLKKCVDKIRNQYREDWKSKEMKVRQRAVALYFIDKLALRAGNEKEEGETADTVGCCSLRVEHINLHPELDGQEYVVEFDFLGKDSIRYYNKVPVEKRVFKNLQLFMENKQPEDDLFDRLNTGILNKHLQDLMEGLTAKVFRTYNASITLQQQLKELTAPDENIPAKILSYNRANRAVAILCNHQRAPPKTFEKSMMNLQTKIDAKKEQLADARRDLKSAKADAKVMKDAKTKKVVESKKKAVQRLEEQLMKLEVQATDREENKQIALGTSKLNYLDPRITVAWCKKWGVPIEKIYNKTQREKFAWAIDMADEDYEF
Procedure, shortened: (§1)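 Supercoiled pBR322 plasmid treated with Top1 without drug or with compound at 0.5, 2.5 or 10 µM; camptothecin as reference; relaxation assessed by gel electrophoresis.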

[3] = system: K562; experiment: Antiproliferative activity against human K562 cells after 72 hrs by MTT assay; type: functional, cell-based; details: K562, 72 h
[4] = Drug uptake in human K562/4 cells at 3 uM incubated for 2 hrs by flow cytometric analysis; type: ADME, cell-based; details: k562/4, 2 h
Procedure, shortened: (§2)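 K562 and K562/4 cells incubated 2 h with 3 µM compound; uptake measured by flow cytometry as ratios (arbitrary units) of mean fluorescence channels of the histograms; verapamil (10 µM), a Pgp transport blocker, added 30 min before compound where used.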

[5] = system: CCRF-CEM; experiment: Antiproliferative activity against human CEM cells after 72 hrs by MTT assay; type: functional, cell-based
[6] = system: L1210; experiment: Antiproliferative activity against mouse L1210 cells after 72 hrs by MTT assay; details: L1210, 72 h
[7] = system: K562; experiment: Drug uptake in human K562 cells at 3 uM incubated for 2 hrs in presence of verapamil by flow cytometric analysis; type: ADME, cell-based; details: k562, 2 h; procedure, shortened: as §2
[8] = Antiproliferative activity against human K562/4 cells after 72 hrs by MTT assay; type: functional, cell-based; details: K562/4, 72 h
[9] = Drug uptake in human K562/4 cells at 3 uM incubated for 2 hrs in presence of verapamil by flow cytometric analysis; type: ADME, cell-based; details: k562/4, 2 h; procedure, shortened: as §2
[10] = Antiproliferative activity against human HCT116 cells after 72 hrs by MTT assay; type: functional, cell-based; details: HCT-116, 72 h
[11] = system: AGS; experiment: Downregulation of tNOX protein level in human AGS cells at 0.1 to 0.5 uM after 24 hrs by Western blot analysis; type: functional, cell-based
[12] = molecular target: T2, NAD-dependent protein deacetylase sirtuin-1 (Homo sapiens) (UniProt Q96EB6); experiment: Inhibition of human recombinant SIRT1 deacetylase activity using Arg-His-Lys-Lys(epsilon-acetyl)-AMC as substrate at 5 uM incubated for 45 mins by fluorescence analysis
T2 sequence (whole entry): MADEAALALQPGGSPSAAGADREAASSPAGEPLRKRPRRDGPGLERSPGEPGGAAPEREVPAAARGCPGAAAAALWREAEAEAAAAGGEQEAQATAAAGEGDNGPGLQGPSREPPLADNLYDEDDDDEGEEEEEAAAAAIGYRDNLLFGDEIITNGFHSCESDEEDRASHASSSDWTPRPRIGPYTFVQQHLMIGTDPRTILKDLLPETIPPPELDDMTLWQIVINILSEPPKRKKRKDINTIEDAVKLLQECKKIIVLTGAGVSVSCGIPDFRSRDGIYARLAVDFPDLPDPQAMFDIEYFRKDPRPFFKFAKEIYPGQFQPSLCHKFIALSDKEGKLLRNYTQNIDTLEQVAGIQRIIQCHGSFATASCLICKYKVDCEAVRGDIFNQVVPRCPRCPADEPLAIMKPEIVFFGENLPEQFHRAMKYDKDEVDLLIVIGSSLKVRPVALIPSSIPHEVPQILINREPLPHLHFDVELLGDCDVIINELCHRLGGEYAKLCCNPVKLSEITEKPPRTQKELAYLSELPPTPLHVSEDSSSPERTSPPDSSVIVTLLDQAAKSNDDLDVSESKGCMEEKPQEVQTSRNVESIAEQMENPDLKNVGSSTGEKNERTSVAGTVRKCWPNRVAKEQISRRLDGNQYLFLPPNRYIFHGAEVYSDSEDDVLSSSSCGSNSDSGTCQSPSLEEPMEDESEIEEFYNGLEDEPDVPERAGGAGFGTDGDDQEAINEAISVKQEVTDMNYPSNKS

[13] = molecular target: T1, DNA topoisomerase 1 (Homo sapiens); experiment: Inhibition of Top1 (unknown origin)-mediated relaxation of pBR322 DNA at 0.5 to 10 uM incubated for 30 mins by ethidium bromide staining-based gel electrophoresis assay; procedure, shortened: as §1
[14] = system: HeLa; experiment: Antiproliferative activity against human HeLa cells after 72 hrs by MTT assay; type: functional, cell-based
[15] = system: AGS; experiment: Upregulation of caspase3-directed PARP cleavage in human AGS cells at 1 to 5 uM after 24 hrs by Western blot analysis; type: functional, cell-based
[16] = system: AGS; experiment: Induction of apoptosis in human AGS cells assessed as necrotic cells at 10 uM after 24 hrs by annexin V-FITC staining-based flow cytometric analysis (Rvb=1.1%); type: functional
[17] = system: AGS; experiment: Downregulation of tNOX protein level in human AGS cells at 1 and 5 uM after 24 hrs by Western blot analysis; type: functional, cell-based
[18] = system: AGS; experiment: Induction of apoptosis in human AGS cells assessed as viable cells at 10 uM after 24 hrs by annexin V-FITC staining-based flow cytometric analysis (Rvb=83.7%); type: functional
Procedure, shortened: (§3)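 AGS cells exposed to compound for 24 h; Annexin V-FITC staining and flow cytometry used to give percentage of apoptotic cells; mean ± S.E. from at least three independent experiments.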

[19] = system: AGS; experiment: Upregulation of phosphorylated p53 level in human AGS cells at 1 and 5 uM after 24 hrs by Western blot analysis; type: functional, cell-based
[20] = system: AGS; experiment: Induction of apoptosis in human AGS cells assessed as late apoptotic cells at 10 uM after 24 hrs by annexin V-FITC staining-based flow cytometric analysis (Rvb=5.5%); type: functional; procedure, shortened: as §3
[21] = system: K562; experiment: Resistance index, ratio of IC50 for human K562/4 cells to IC50 for human K562 cells; type: functional
[22] = system: AGS; experiment: Induction of apoptosis in human AGS cells after 24 hrs by annexin V-FITC staining-based flow cytometric analysis; type: functional, cell-based; procedure, shortened: as §3
[23] = system: AGS; experiment: Downregulation of Bid protein level in human AGS cells after 24 hrs by Western blot analysis; type: functional, cell-based
[24] = system: AGS; experiment: Induction of apoptosis in human AGS cells assessed as early apoptotic cells at 10 uM after 24 hrs by annexin V-FITC staining-based flow cytometric analysis (Rvb=9.8%); type: functional; procedure, shortened: as §3
[25] = system: AGS; experiment: Downregulation of SIRT1 protein level in human AGS cells at 1 and 5 uM after 24 after 24 hrs by Western blot analysis; type: functional, cell-based
[26] = system: AGS; experiment: Upregulation of caspase3-directed PARP cleavage in human AGS cells at 5 uM after 24 hrs by Western blot analysis; type: functional, cell-based
[27] = system: AGS; experiment: Upregulation of acetylated p53 level in human AGS cells at 1 and 5 uM after 24 hrs by Western blot analysis; type: functional, cell-based
[28] = system: AGS; experiment: Induction of apoptosis in human AGS cells assessed as change in mitochondrial transmembrane potential incubated for 1.5 hrs by DiOC6(3) dye-based flow cytometric analysis; type: functional, cell-based
[29] = molecular target: T1, DNA topoisomerase 1 (Homo sapiens); experiment: Inhibition of Top1 (unknown origin)-mediated relaxation of pBR322 DNA at 0.5 uM incubated for 30 mins by ethidium bromide staining-based gel electrophoresis assay; procedure, shortened: as §1
[30] = system: AGS; experiment: Upregulation of total p53 level in human AGS cells at 1 and 5 uM after 24 hrs by Western blot analysis; type: cell-based
[31] = molecular target: T2, NAD-dependent protein deacetylase sirtuin-1 (Homo sapiens); experiment: Inhibition of human recombinant SIRT1 deacetylase activity using Arg-His-Lys-Lys(epsilon-acetyl)-AMC as substrate incubated for 45 mins by fluorescence analysis

O=C1c2c(O)ccc(O)c2C(=O)c2c(NCCNCCO)ccc(NCCNCCO)c21
Ka [1]: 1 ×10⁶ /M

N=C(N)NCCNc1c2c(c(NCCNC(=N)N)c3sccc13)C(=O)c1ccccc1C2=O
inhibition [2]: Active

Cc1cc2c(NCCNC(=N)N)c3c(c(NCCNC(=N)N)c2o1)C(=O)c1ccccc1C3=O
inhibition [2]: Active

COc1cccc2c1C(=O)c1c(O)c3c(c(O)c1C2=O)C[C@@](O)(C(=O)CO)C[C@@H]3O[C@H]1C[C@H](N)[C@H](O)[C@H](C)O1 [DOXORUBICIN]
IC50 [3]: 120 nM
Drug uptake [4]: Not Active
IC50 [5]: 60 nM
IC50 [6]: 370 nM
Drug uptake [7]: Active
IC50 [8]: 9750 nM
Drug uptake [9]: Not Active
IC50 [10]: 110 nM
Activity [11]: Active

CN1CCN(C(=O)c2cc3c(NCCN)c4c(c(NCCN)c3o2)C(=O)c2ccccc2C4=O)CC1
IC50 [3]: 25200 nM
inhibition [12]: inactive
inhibition [13]: inactive
IC50 [14]: 61300 nM
Activity [15]: inactive
IC50 [5]: 25000 nM
Activity [16]: inactive
IC50 [6]: 26100 nM
Activity [17]: inactive
Activity [18]: inactive
Activity [19]: Active
IC50 [8]: > 100000 nM
IC50 [10]: 3100 nM
Activity [20]: inactive
Ratio IC50 [21]: >4
Activity [22]: inactive
Activity [23]: Active
Activity [24]: inactive

O=C1c2ccccc2C(=O)c2c1c(NCCNCCO)c1ccoc1c2NCCNCCO
IC50 [3]: 110 nM
Activity [25]: Active
IC50 [14]: 460 nM
Activity [26]: Active
Activity [27]: Active
IC50 [5]: 430 nM
IC50 [6]: 140 nM
Activity [28]: Active
Activity [19]: Active
IC50 [8]: 9800 nM
Drug uptake [9]: Active
IC50 [10]: 220 nM
Ratio IC50 [21]: 89.09
Activity [22]: Dose-dependent effect
Activity [23]: Active
Activity [11]: Active

CN1CCN(C(=O)c2cc3c(NCCNC(=N)N)c4c(c(NCCNC(=N)N)c3o2)C(=O)c2ccccc2C4=O)CC1
IC50 [3]: 49500 nM
Activity [25]: inactive
IC50 [14]: 38400 nM
Activity [26]: inactive
Activity [27]: inactive
IC50 [5]: 97700 nM
Activity [16]: inactive
IC50 [6]: 79300 nM
Activity [17]: inactive
Activity [18]: inactive
Activity [19]: inactive
IC50 [8]: > 100000 nM
IC50 [10]: 4500 nM
Activity [20]: inactive
inhibition [2]: Active
inhibition [29]: Active
Ratio IC50 [21]: >2
Activity [22]: inactive
Activity [23]: inactive
Activity [24]: inactive
Activity [30]: Not Active

CNCCNc1c2c(c(NCCNC)c3oc(C)cc13)C(=O)c1ccccc1C2=O
IC50 [14]: 190 nM
IC50 [8]: 4260 nM
IC50 [10]: 1600 nM
Ratio IC50 [21]: 35.5

NCCCNc1c2c(c(NCCCN)c3occc13)C(=O)c1ccccc1C2=O
IC50 [14]: 870 nM
IC50 [5]: 890 nM
IC50 [6]: 730 nM
IC50 [10]: 410 nM

NCCNc1c2c(c(NCCN)c3occc13)C(=O)c1ccccc1C2=O
IC50 [3]: 110 nM
inhibition [12]: Active
Activity [25]: Active
IC50 [14]: 550 nM
Activity [26]: Active
Activity [27]: Active
IC50 [5]: 750 nM
IC50 [6]: 300 nM
Activity [28]: Active
Activity [19]: Active
IC50 [8]: 150 nM
IC50 [10]: 110 nM
Ratio IC50 [21]: 1.36
Activity [22]: Dose-dependent effect
Activity [23]: Active
Activity [11]: Active

NC(=O)c1cccnc1
inhibition [31]: Active

CN(C)CCNc1c2c(c(NCCN(C)C)c3occc13)C(=O)c1ccccc1C2=O
IC50 [3]: 120 nM
Activity [25]: Active
IC50 [14]: 390 nM
Activity [26]: Active
Activity [27]: Active
IC50 [5]: 340 nM
IC50 [6]: 230 nM
Activity [28]: Active
Activity [19]: Active
IC50 [8]: 210 nM
IC50 [10]: 150 nM
Ratio IC50 [21]: 1.75
Activity [22]: Dose-dependent effect
Activity [23]: Active
Activity [11]: Active

NCCNC(=O)c1cc2c(NCCN)c3c(c(NCCN)c2o1)C(=O)c1ccccc1C3=O
IC50 [14]: 83800 nM
IC50 [5]: 105000 nM
IC50 [6]: 26400 nM
IC50 [10]: 6520 nM
